In the EternaBench riboswitch data:

How the values were obtained:
MS2 coat protein [1] = experiment: apparent Kd, MS2 coat protein; higher = weaker binding; RNA-MaP array
Procedure, shortened: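 The designed RNAs, transcribed from sequenced DNA templates on an Illumina sequencing chip, were incubated with fluorescently labeled MS2 coat protein at room temperature. Protein ranged from 1.5 nM to 3 μM, with 0.8–1.5 h incubation at the lowest and 10–20 min at the highest concentrations, in Tris-HCl pH 7.5 buffer with KCl, MgCl2, BSA, DTT, tRNA and Tween20, with or without input ligand. The median of per-cluster binding-curve fits gives the apparent Kd, and designs measured on fewer than 10 clusters were excluded.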

MS2 coat protein [2] = experiment: apparent Kd, MS2 coat protein; higher = weaker binding; RNA-MaP array; FMN 200 µM where present
Procedure, shortened: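 The apparent Kd comes from binding curves fitted cluster by cluster, filtered, and summarised as a median. Those curves followed SNAP-549-labelled MS2 coat protein from 0.7 or 1.5 nM, doubling to 3 µM, on Illumina sequencing-chip clusters where stalled E. coli RNA polymerase had transcribed the designs, without and then with constant ligand. The buffer was 100 mM Tris-HCl pH 7.5, 80 mM KCl, 4 mM MgCl2, BSA, DTT, yeast tRNA and Tween-20, and green signal was normalised to red-channel RNA signal and control-cluster median Fmax.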

[3] = designed as: ON switch for flavin mononucleotide, no ligand
[4] = ligand present: flavin mononucleotide, designed as: ON switch for flavin mononucleotide
[5] = designed as: OFF switch for flavin mononucleotide, no ligand
[6] = ligand present: flavin mononucleotide, designed as: OFF switch for flavin mononucleotide
[7] = designed as: ON switch for tryptophan, no ligand
[8] = ligand present: tryptophan, designed as: ON switch for tryptophan

ACUGCUUUAGCGGCCGCCACUACAUGGACACUUACACUUUCUUGUUACAUGAGGAUCACCCAUGUUAGGACCGGGCUUGUACGGA
apparent Kd (MS2 coat protein [1]; designed as: OFF switch for tryptophan, no ligand): 62.1 nM | apparent Kd (MS2 coat protein [1]; ligand present: tryptophan, designed as: OFF switch for tryptophan): 78.2 nM

AUUAAGUCGACAGGAUAUCCGUACUUUGAGUAAGGAGAAGGGUCUACAAAGGUACAUGAGGAUCACCCAUGUGACUUGGCCGUC
apparent Kd (MS2 coat protein [1]; [3]): 10.1 nM | apparent Kd (MS2 coat protein [1]; [4]): 7.7 nM

GCCAAGGUAACAGGAUAUUCUAAAGACGUGAGAUACUAAAUAAACAUGAGGAUCACCCAUGUGAAGAAGAAGGGUUAAGAGUAC
apparent Kd (MS2 coat protein [1]; [5]): 15.2 nM | apparent Kd (MS2 coat protein [1]; [6]): 12.5 nM

GCGUGACAUGAGGAUCACCCAUGUAGACUUGUGGAAGGAUAUACGAGAGUUCGAGUUAAGGUAGAAGGUCCCGAUG
apparent Kd (MS2 coat protein [1]; [3]): 41.3 nM | apparent Kd (MS2 coat protein [1]; [4]): 16.3 nM

GAUCCGCUCGAGAAGGUCGUCGGGCACCGAGUCGAAGGAUAUCGAGAAUGAAGACAUGAGGAUCACCCAUGUGAGGAGCGAUCC
apparent Kd (MS2 coat protein [1]; [5]): 136 nM | apparent Kd (MS2 coat protein [1]; [6]): 126 nM

CAAGACAUGAGGAUCACCCAUGUGGUGUACCGAGGACCGGUACGGCCGCCACUCGUUCAUCGGUCGACAAGCUACCCUUCAAGGU
apparent Kd (MS2 coat protein [1]; [7]): 24.2 nM | apparent Kd (MS2 coat protein [1]; [8]): 38.7 nM

AUGCACGGGCUAAUCUGCGAUUGGCACGAUACCAGAGAUCAAGACCUCCCUUGGCAGCGUGUCACAUGAGGAUCACCCAUGUGGA
apparent Kd (MS2 coat protein [1]; designed as: OFF switch for theophylline, no ligand): 131 nM | apparent Kd (MS2 coat protein [1]; ligand present: theophylline, designed as: OFF switch for theophylline): 94.8 nM

AGCAGAGCCUAGAAGGCAGUGCAGACCGCGCACUGAGGAUAUAGACUUUAAGAUUGUACAUGAGGAUCACCCAUGUUGAGUGGG
apparent Kd (MS2 coat protein [1]; [5]): 563 nM | apparent Kd (MS2 coat protein [1]; [6]): 450 nM

CACAUGAGGAUCACCCAUGUCGCGGUGUGACCGAUACUCGAAUAGGAUAUGCUUGACACUUCGUGGCAGAAGGAUUGAGGUUCG
apparent Kd (MS2 coat protein [1]; [5]): 76.6 nM | apparent Kd (MS2 coat protein [1]; [6]): 54.9 nM

GCAGACAUGAGGAUCACCCAUGUACUUGGGCGAGGACCGGUACGGCCGCCACUCGUAGACUUGACGAGGAAAUGUUCUCGCAGGG
apparent Kd (MS2 coat protein [1]; [7]): 22.4 nM | apparent Kd (MS2 coat protein [1]; [8]): 19.1 nM

ACCGAUCGAGGAUAUACAGAACAAAAGAACAUGACGAAGAAACAUGAGGAUCACCCAUGUAGAAGGCGAAAAGA
apparent Kd (MS2 coat protein [1]; [5]): 8.58 nM | apparent Kd (MS2 coat protein [1]; [6]): 9.05 nM

UAGGACAUGAGGAUCACCCAUGUUGUACGGCGAGGACCGGUACGGCCGCCACUCGAGGCGUAAGUAGUAAAGAAUCUGAUUCAAU
apparent Kd (MS2 coat protein [1]; [7]): 21.4 nM | apparent Kd (MS2 coat protein [1]; [8]): 24.1 nM

AAAAGACAUGAGGAUCACCCAUGUCAAGACGUGGGAGGAUAUGCAUGGAAAACAUGCUGUGCAGAAGGCCCGUGUC
apparent Kd (MS2 coat protein [2]; [3]): 25.6 nM | apparent Kd (MS2 coat protein [2]; [4]): 17.9 nM

AAAAAGUUAGGAUAUACAUGAGGAUCACCCAUGUACAUAUAUGGAGAAAAAAACAGUAGUAGAAGGGACAAAAA
apparent Kd (MS2 coat protein [2]; [5]): 25.6 nM | apparent Kd (MS2 coat protein [2]; [6]): 35.1 nM

UUGCUACAUGAGGAUCACCCAUGUCAGGAUAUUGUCUAUACCGUGGAAGCUGUGUCGAUAAGAAGGGACUGUCU
apparent Kd (MS2 coat protein [2]; [5]): 24.1 nM | apparent Kd (MS2 coat protein [2]; [6]): 41.6 nM

AAUAUAAGAGCUGGUAAUCUCAAAACAUGAGGAUCACCCAUGUAGGAUAUCAGCACGAUAAGUGCUGAGAAGGACAUCCAGCUC
apparent Kd (MS2 coat protein [2]; [5]): 14.3 nM | apparent Kd (MS2 coat protein [2]; [6]): 16.7 nM

CUGUAACAUGAGGAUCACCCAUGUCAGGAUAUCUAUCAUAGCAUCGAAAGAUGCGGGUAGAGAAGGGACUAUCC
apparent Kd (MS2 coat protein [2]; [5]): 17 nM | apparent Kd (MS2 coat protein [2]; [6]): 18.2 nM

ACAUAAAUUCGAGGAUAUCGGUGAUAUAAUUUACGAGAAGGCGAUAAUAGUUAUAAACUUAUAGACAUGAGGAUCACCCAUGUA
apparent Kd (MS2 coat protein [2]; [3]): 30.2 nM | apparent Kd (MS2 coat protein [2]; [4]): 28.3 nM

CGACAGUACACAGGAUAUCCUCGACUUUGUCGAGGAGAAGGGUGUAAACAUGAGGAUCACCCAUGUAUACUGUCGAAAUAUAAU
apparent Kd (MS2 coat protein [2]; [3]): 350 nM | apparent Kd (MS2 coat protein [2]; [4]): 38.7 nM

UAAGUUGAGGAGAAGGGAGCACAUGAGGAUCACCCAUGUGGUCCUUUGUGCUCAGGAUAUCCAUGGAGCUCCGUCGCGUUCCAU
apparent Kd (MS2 coat protein [2]; [5]): 4.49 nM | apparent Kd (MS2 coat protein [2]; [6]): 3.32 nM

AAAUCACAUGAGGAUCACCCAUGUGAGGAUAUGAUACUAUGUACUUCGGUACAUAGUAUCAGAAGGCAUGUGGA
apparent Kd (MS2 coat protein [2]; [5]): 32 nM | apparent Kd (MS2 coat protein [2]; [6]): 36.8 nM
